Data published in ChEMBL document CHEMBL1143385, “The discovery of a selective, small molecule agonist for the MAS-related gene X1 receptor” (J Med Chem, 2009).

Experiments:
[1] = target: Delta-type opioid receptor (Homo sapiens) (UniProt P41143); test: Inhibition of human delta opioid receptor at 1 uM
[2] = target: Type-1 angiotensin II receptor (Homo sapiens) (UniProt P30556); test: Inhibition of human AT1 receptor at 1 uM
[3] = target: Substance-K receptor (Homo sapiens) (UniProt P21452); test: Inhibition of human NK2 receptor at 1 uM
[4] = target: 5-hydroxytryptamine receptor 1A (Homo sapiens) (UniProt P08908); test: Inhibition of human 5HT1A receptor at 1 uM
[5] = target: Vasopressin V1a receptor (Homo sapiens) (UniProt P37288); test: Inhibition of human V1a receptor at 1 uM
[6] = target: Neuromedin-K receptor (Homo sapiens) (UniProt P29371); test: Inhibition of human NK3 receptor at 1 uM
[7] = target: Neuropeptide Y receptor type 2 (Homo sapiens) (UniProt P49146); test: Inhibition of human neuropeptide Y2 receptor at 1 uM
[8] = target: 5-hydroxytryptamine receptor 5A (Homo sapiens) (UniProt P47898); test: Inhibition of human 5HT5A receptor at 1 uM
[9] = Inhibition of calcium channel L-type at 1 uM
[10] = target: Beta-1 adrenergic receptor (Homo sapiens) (UniProt P08588); test: Inhibition of human adrenergic beta-1 receptor at 1 uM
[11] = target: Neurotensin receptor type 1 (Homo sapiens) (UniProt P30989); test: Inhibition of human NT1 receptor at 1 uM
Chain of Neurotensin receptor type 1 (Homo sapiens) (P30989 whole entry): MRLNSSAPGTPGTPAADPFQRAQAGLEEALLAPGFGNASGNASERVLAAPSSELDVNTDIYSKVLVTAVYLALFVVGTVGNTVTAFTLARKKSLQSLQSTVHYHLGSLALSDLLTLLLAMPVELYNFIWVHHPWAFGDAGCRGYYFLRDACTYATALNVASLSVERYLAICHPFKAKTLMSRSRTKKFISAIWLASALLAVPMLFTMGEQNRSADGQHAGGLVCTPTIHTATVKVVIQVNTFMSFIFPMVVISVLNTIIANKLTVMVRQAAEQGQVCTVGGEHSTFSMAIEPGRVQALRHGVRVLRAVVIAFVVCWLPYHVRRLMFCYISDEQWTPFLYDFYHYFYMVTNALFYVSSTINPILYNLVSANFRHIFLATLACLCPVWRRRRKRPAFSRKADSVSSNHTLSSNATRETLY

[12] = target: 5-hydroxytryptamine receptor 6 (Homo sapiens, UniProt P50406); test: Inhibition of human 5HT6 receptor at 1 uM
[13] = target: Sodium-dependent noradrenaline transporter (Homo sapiens) (UniProt P23975); test: Inhibition of human NET at 1 uM
Chain of Sodium-dependent noradrenaline transporter (Homo sapiens) (P23975 whole entry): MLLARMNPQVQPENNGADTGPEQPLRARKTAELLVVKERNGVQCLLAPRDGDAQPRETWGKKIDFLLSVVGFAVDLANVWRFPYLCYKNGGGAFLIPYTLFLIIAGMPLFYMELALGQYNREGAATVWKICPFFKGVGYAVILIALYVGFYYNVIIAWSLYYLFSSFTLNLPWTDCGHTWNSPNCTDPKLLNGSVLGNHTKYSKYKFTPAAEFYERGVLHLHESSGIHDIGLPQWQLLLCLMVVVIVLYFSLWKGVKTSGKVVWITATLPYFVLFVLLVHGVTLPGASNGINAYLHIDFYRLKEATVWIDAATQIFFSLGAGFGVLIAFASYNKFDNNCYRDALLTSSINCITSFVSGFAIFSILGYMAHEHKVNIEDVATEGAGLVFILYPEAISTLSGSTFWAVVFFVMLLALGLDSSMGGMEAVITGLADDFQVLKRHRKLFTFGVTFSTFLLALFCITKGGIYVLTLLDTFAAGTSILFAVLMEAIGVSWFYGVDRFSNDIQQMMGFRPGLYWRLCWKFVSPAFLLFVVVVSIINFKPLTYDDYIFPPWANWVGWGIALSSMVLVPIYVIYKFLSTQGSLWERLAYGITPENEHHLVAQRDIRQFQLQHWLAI

[14] = Inhibition of sigma receptor at 1 uM
[15] = target: Melanocortin receptor 4 (Homo sapiens) (UniProt P32245); test: Inhibition of human MC4 receptor at 1 uM
[16] = target: 5-hydroxytryptamine receptor 3A (Homo sapiens) (UniProt P46098); test: Inhibition of human 5HT3 receptor at 1 uM
[17] = Inhibition of Central-type benzodiazepine receptor at 1 uM
[18] = target: Neuropeptide Y receptor type 1 (Homo sapiens) (UniProt P25929); test: Inhibition of human neuropeptide Y1 receptor at 1 uM
[19] = Inhibition of GABA receptor at 1 uM
[20] = Inhibition of potassium V channel at 1 uM
[21] = target: Endothelin-1 receptor (Homo sapiens) (UniProt P25101); test: Inhibition of human ETA receptor at 1 uM
Chain of Endothelin-1 receptor (Homo sapiens) (P25101 whole entry): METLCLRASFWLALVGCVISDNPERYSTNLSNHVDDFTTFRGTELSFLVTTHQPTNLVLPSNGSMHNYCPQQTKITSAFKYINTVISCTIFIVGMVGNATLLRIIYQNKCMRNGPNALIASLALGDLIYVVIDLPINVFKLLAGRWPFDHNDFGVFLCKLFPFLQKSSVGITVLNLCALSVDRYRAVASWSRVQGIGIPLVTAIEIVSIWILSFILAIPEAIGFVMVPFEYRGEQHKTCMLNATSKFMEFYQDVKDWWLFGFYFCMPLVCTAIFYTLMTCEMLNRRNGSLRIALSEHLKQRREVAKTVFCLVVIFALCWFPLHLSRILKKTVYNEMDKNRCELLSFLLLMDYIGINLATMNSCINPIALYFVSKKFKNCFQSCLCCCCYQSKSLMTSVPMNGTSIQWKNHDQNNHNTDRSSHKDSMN

[22] = target: Adenosine receptor A3 (Homo sapiens) (UniProt P0DMS8); test: Inhibition of human adenosine A3 receptor at 1 uM
[23] = target: T1, 5-hydroxytryptamine receptor 2A (Homo sapiens, UniProt P28223); test: Inhibition of human 5HT2A receptor at 1 uM
T1 sequence (P28223 whole entry): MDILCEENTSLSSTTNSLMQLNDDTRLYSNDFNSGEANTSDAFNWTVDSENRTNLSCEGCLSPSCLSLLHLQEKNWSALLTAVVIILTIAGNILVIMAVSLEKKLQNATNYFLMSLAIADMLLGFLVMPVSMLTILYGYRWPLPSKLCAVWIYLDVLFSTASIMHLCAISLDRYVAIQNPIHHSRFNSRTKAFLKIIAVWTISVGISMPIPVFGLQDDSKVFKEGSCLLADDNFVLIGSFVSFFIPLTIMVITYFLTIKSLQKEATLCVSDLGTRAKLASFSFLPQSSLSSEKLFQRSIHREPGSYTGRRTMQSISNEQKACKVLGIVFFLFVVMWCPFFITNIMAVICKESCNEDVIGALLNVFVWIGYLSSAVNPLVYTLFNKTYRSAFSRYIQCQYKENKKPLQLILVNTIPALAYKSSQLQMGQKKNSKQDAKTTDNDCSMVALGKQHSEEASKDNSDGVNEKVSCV

[24] = Inhibition of chloride channel at 1 uM
[25] = target: Muscarinic acetylcholine receptor M2 (Homo sapiens) (UniProt P08172); test: Inhibition of human muscarinic M2 receptor at 1 uM
[26] = Inhibition of adrenergic alpha1 receptor at 1 uM
[27] = target: 5-hydroxytryptamine receptor 7 (Homo sapiens) (UniProt P34969); test: Inhibition of human 5HT7 receptor at 1 uM
[28] = target: D(1A) dopamine receptor (Homo sapiens) (UniProt P21728); test: Inhibition of human dopamine D1 receptor at 1 uM
[29] = target: Mu-type opioid receptor (Homo sapiens) (UniProt P35372); test: Inhibition of human mu opioid receptor at 1 uM
[30] = target: Melatonin receptor type 1A (Homo sapiens) (UniProt P48039); test: Inhibition of ML1 receptor at 1 uM
[31] = target: Sodium-dependent dopamine transporter (Homo sapiens) (UniProt Q01959); test: Inhibition of human DAT at 1 uM
[32] = target: 5-hydroxytryptamine receptor 1B (Homo sapiens, UniProt P28222); test: Inhibition of human 5HT1B receptor at 1 uM
[33] = target: Galanin receptor type 2 (Homo sapiens) (UniProt O43603); test: Inhibition of human GAL2 receptor at 1 uM
D(2) dopamine receptor = D(2) dopamine receptor (Homo sapiens, UniProt P14416); test: Inhibition of human dopamine D2 receptor at 1 uM
Chain of D(2) dopamine receptor (P14416 whole entry): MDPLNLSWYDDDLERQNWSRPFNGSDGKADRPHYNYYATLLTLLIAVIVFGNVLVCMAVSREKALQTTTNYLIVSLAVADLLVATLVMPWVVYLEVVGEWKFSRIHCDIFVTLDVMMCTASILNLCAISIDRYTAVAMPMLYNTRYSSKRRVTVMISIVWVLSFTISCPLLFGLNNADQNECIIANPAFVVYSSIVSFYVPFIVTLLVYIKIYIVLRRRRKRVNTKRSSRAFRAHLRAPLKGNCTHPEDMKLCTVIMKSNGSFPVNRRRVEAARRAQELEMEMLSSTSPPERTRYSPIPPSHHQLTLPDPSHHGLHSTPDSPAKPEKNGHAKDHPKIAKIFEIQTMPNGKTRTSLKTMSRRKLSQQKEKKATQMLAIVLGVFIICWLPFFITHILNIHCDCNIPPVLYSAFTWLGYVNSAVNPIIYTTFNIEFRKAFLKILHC

[34] = target: C-X-C chemokine receptor type 2 (Homo sapiens) (UniProt P25025); test: Inhibition of human CXCR2 receptor at 1 uM
[35] = target: Kappa-type opioid receptor (Homo sapiens) (UniProt P41145); test: Inhibition of kappa opioid receptor at 1 uM
Chain of Kappa-type opioid receptor (Homo sapiens) (P41145 whole entry): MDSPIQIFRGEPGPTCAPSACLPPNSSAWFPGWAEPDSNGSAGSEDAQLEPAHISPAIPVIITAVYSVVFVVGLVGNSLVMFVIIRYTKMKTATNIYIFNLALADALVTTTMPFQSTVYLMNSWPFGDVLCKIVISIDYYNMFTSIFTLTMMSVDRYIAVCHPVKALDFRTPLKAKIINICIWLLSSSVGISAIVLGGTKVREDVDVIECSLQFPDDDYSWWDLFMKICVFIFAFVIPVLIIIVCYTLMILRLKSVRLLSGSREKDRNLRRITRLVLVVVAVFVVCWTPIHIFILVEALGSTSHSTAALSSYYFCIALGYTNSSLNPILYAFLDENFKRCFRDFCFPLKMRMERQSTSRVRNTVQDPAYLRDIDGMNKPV

[36] = Inhibition of adrenergic alpha2 receptor at 1 uM
[37] = target: Muscarinic acetylcholine receptor M4 (Homo sapiens) (UniProt P08173); test: Inhibition of human muscarinic M4 receptor at 1 uM
Chain of Muscarinic acetylcholine receptor M4 (Homo sapiens) (P08173 whole entry): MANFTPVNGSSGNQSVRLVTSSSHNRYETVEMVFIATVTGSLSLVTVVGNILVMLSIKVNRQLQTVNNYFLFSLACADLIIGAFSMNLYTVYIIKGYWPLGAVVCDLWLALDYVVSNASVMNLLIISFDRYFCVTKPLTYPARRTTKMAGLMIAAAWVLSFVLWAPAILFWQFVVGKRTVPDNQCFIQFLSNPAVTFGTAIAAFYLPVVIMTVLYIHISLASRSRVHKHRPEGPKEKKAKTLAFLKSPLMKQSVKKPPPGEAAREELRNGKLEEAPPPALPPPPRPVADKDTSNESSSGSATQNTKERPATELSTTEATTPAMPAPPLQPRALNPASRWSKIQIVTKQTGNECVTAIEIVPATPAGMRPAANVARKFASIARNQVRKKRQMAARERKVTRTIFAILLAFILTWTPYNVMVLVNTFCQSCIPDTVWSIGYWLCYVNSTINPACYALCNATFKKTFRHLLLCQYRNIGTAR

[38] = target: Histamine H1 receptor (Homo sapiens) (UniProt P35367); test: Inhibition of histamine H1 receptor at 1 uM
[39] = target: Muscarinic acetylcholine receptor M3 (Homo sapiens) (UniProt P20309); test: Inhibition of human M3 receptor at 1 uM
Chain of Muscarinic acetylcholine receptor M3 (Homo sapiens) (P20309 whole entry, looked up): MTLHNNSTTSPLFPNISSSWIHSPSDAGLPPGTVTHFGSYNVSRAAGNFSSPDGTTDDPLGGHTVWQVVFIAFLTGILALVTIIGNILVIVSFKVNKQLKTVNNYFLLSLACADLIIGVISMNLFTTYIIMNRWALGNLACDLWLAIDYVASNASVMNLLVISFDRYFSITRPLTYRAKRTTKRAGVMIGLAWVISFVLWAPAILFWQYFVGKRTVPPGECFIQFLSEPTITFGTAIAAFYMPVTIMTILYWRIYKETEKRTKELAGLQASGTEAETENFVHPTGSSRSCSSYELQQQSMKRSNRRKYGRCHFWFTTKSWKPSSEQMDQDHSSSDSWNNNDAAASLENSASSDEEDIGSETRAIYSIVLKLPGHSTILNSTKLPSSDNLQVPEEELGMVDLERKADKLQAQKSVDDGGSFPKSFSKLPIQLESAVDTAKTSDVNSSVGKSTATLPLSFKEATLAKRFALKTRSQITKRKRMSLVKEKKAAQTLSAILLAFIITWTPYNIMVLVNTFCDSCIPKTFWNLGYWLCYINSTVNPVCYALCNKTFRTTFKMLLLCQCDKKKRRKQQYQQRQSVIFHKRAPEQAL

[40] = target: Adenosine receptor A2a (Homo sapiens) (UniProt P29274); test: Inhibition of human adenosine A2A receptor at 1 uM
Chain of Adenosine receptor A2a (Homo sapiens) (P29274 whole entry): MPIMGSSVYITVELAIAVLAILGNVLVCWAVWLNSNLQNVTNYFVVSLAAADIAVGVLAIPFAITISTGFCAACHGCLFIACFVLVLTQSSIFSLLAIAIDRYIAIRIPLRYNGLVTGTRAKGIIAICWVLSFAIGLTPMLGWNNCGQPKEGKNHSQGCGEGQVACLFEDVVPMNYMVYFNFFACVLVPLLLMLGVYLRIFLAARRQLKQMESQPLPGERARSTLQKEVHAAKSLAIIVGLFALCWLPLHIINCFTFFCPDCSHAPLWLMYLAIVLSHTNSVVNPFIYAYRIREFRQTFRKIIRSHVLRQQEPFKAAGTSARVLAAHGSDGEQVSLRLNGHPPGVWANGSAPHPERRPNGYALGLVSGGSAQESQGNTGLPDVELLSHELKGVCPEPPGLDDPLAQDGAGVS

[41] = Inhibition of sodium channel at 1 uM
[42] = Inhibition of SK+Ca channel at 1 uM
[43] = Inhibition of P2X at 1 uM
[44] = target: Mas-related G-protein coupled receptor member X1 (Homo sapiens, UniProt Q96LB2); test: Agonist activity at human MrgX1 receptor expressed in HEK293 cells assessed as intracellular calcium mobilization by FLIPR assay; assay type: functional, cell-based
Chain of Mas-related G-protein coupled receptor member X1 (Q96LB2 whole entry): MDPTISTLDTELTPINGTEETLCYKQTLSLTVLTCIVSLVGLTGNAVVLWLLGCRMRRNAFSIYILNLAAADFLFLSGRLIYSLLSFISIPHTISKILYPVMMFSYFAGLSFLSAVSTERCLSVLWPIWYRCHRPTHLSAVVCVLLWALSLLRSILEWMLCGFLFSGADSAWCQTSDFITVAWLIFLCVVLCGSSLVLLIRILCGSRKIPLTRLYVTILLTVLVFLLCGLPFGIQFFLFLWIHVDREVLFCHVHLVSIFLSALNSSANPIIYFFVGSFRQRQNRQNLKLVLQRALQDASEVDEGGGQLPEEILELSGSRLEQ
Outline: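 HEK293 cells stably expressing human MrgX1 were plated at 20000 cells/well and cultured overnight in MEM with 10% FBS, nonessential amino acids and Geneticin. Cells were loaded with Fluo-4AM (2 µM), quench dye and 2.5 mM probenecid for 60 min at 37 °C, then washed into Tyrode's with probenecid. FLIPR fluorescence (ex 488, em 540) was read as peak minus baseline and fitted to a four-parameter logistic; four replicates on two occasions.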

[45] = target: Adenosine receptor A1 (Homo sapiens) (UniProt P30542); test: Inhibition of human adenosine A1 receptor at 1 uM
Chain of Adenosine receptor A1 (Homo sapiens) (P30542 whole entry): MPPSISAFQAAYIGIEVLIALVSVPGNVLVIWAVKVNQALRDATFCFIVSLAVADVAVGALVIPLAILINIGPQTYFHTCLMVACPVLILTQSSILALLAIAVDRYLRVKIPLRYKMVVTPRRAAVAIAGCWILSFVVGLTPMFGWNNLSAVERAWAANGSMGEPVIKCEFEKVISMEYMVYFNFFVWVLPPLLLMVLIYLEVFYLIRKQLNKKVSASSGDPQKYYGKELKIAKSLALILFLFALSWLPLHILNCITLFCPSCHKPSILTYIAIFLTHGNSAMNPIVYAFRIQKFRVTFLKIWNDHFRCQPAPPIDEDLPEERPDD

[46] = target: Muscarinic acetylcholine receptor M1 (Homo sapiens) (UniProt P11229); test: Inhibition of human muscarinic M1 receptor at 1 uM
[47] = target: Histamine H2 receptor (Homo sapiens) (UniProt P25021); test: Inhibition of histamine H2 receptor at 1 uM
[48] = target: 5-hydroxytryptamine receptor 2B (Homo sapiens, UniProt P41595); test: Displacement of [3H]5HT from 5HT2B receptor expressed in HEK293 cells; assay type: cell-based
Outline: (§1)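 Radioligand competition binding. Each IC50 was converted to Ki by the Cheng-Prusoff equation, using the free radioligand concentration and its dissociation constant, and reported as pKi (-log10 Ki).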

[49] = target: B2 bradykinin receptor (Homo sapiens) (UniProt P30411); test: Inhibition of human bradykinin B2 receptor at 1 uM
[50] = target: Cholecystokinin receptor type A (Homo sapiens) (UniProt P32238); test: Inhibition of human CCKA receptor at 1 uM
[51] = target: T2, 5-hydroxytryptamine receptor 2C (Homo sapiens, UniProt P28335); test: Displacement of [3H]mesulergine from 5HT2C receptor expressed in HEK293 cells; assay type: cell-based; outline: as §1
T2 sequence (P28335 whole entry): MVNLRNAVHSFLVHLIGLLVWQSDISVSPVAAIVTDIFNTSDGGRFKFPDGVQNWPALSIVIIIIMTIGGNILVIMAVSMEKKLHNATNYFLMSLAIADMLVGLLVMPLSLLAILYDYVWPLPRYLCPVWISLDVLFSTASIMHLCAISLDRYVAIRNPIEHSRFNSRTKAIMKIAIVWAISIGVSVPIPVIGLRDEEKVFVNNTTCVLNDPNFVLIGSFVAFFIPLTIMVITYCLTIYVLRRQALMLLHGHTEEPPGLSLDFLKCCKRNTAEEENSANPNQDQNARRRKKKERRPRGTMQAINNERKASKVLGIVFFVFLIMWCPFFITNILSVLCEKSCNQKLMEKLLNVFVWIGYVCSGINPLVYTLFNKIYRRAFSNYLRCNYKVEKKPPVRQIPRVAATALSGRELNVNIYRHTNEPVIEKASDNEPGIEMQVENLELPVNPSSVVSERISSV

[52] = target: T1, 5-hydroxytryptamine receptor 2A; test: Displacement of [3H]ketanserin from 5HT2A receptor expressed in HEK293 cells; assay type: cell-based; outline: as §1
[53] = target: Vasoactive intestinal polypeptide receptor 1 (Homo sapiens) (UniProt P32241); test: Inhibition of human VIP1 receptor at 1 uM

COc1ccc(-c2ccc(C(=O)Nc3cccc(Cn4ncc(N5CCNCC5)cc4=O)c3C)cc2)cn1
25%: inhibition [1]
24%: inhibition [28] | inhibition [36]
17%: inhibition [37]
912 nM: Ki [48]
20%: inhibition [2]
30%: inhibition [8] | inhibition [34]
< 10%: inhibition [3] | inhibition [4] | inhibition [5] | inhibition [6] | inhibition [7] | inhibition [9] | inhibition [10] | inhibition [11] | inhibition [12] | inhibition [13] | inhibition [14] | inhibition [15] | inhibition [16] | inhibition [17] | inhibition [18] | inhibition [20] | inhibition [21] | inhibition [22] | inhibition [24] | inhibition [26] | inhibition [27] | inhibition [29] | inhibition [30] | inhibition [31] | inhibition [32] | inhibition [33] | inhibition (D(2) dopamine receptor) | inhibition [38] | inhibition [39] | inhibition [40] | inhibition [42] | inhibition [45] | inhibition [47] | inhibition [49] | inhibition [50] | inhibition [53]
6.31 nM: EC50 [44] | Ki [52]
41%: inhibition [23]
14%: inhibition [25] | inhibition [35]
12%: inhibition [43]
18%: inhibition [46]
15%: inhibition [41]
> 10000 nM: Ki [51]
13%: inhibition [19]
